Data published in ChEMBL document CHEMBL1671711, “Serum and cerebrospinal fluid levels of colistin in pediatric patients” (Antimicrob Agents Chemother, 2010).

How the values were obtained:
Type in all cases: ADME, organism-based
[1] = Drug level in pediatric patient cerebrospinal fluid with gram-negative bacterial infection at 16 mg/kg/day, iv administered every 8 hrs for 51 days measured after 30 mins by LS/MS/MS analysis; design: route intravenous; conditions: human, in vivo, 0.5 h
Procedure, shortened: (§1)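 CMS was given by 20-min IV infusion in saline every 8 h, and CSF was taken from EVD systems after the end of infusion. The CSF–serum 1:1 mix was treated with 1 M H2SO4 for 15–20 min, then 1 M NaOH, then acetonitrile with 0.1% TFA. CMS was calculated as colistin after hydrolysis minus colistin before hydrolysis, by LC-MS-MS, with CMS controls of 0.25–18.5 μg/ml. Values are means of two days; course 1 was sampled once.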

[2] = Ratio of drug level in cerebrospinal fluid to Serum of pediatric patient with gram-negative bacterial infection at 16 mg/kg/day, iv administered every 8 hrs for 51 days by LS/MS/MS analysis; design: route intravenous; conditions: human, csf
Procedure, shortened: (§2)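 Percentages are the ratio of mean CSF concentration to mean serum concentration from paired samples. Blood was drawn immediately before and 30 min after the 20-min IV CMS infusion (every 8 h); CSF came from EVD systems concurrently. Both were measured by LC-MS-MS, for colistin directly and for CMS after acid hydrolysis. Pairs were repeated on two days.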

[3] = tested on: Serum; test: Drug level in pediatric patient serum with gram-negative bacterial infection before initiation of 16 mg/kg/day, iv administered every 8 hrs for 93 days by LS/MS/MS analysis; design: route intravenous; conditions: human, in vivo
Procedure, shortened: (§3)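 Trough sampling: blood was drawn immediately before the 20-min IV CMS infusion (every 8 h), and CSF was taken from EVD systems within 1 h before infusion. Samples were stored at −80°C and analysed by LC-MS-MS for colistin, and for CMS via acid hydrolysis with subtraction. CSF was diluted 1:1 with serum. Values are means of two days.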

[4] = Ratio of drug level in cerebrospinal fluid to Serum of pediatric patient with gram-negative bacterial infection assessed as Colistin level at 4.8 mg/kg/day, iv administered every 8 hrs for 7 days by LS/MS/MS analysis; design: route intravenous; conditions: human, csf; procedure, shortened: as §2
[5] = tested on: Serum; test: Drug level in pediatric patient serum with gram-negative bacterial infection before initiation of 4.8 mg/kg/day, iv administered every 8 hrs for 7 days by LS/MS/MS analysis; design: route intravenous; conditions: human, in vivo; procedure, shortened: as §3
[6] = Ratio of drug level in cerebrospinal fluid to Serum of pediatric patient with gram-negative bacterial infection assessed as Colistin level at16 mg/kg/day, iv administered every 8 hrs for 93 days by LS/MS/MS analysis; conditions: human, csf; procedure, shortened: as §2
[7] = tested on: Serum; test: Drug level in pediatric patient serum with gram-negative bacterial infection assessed as Colistin level at 16 mg/kg/day, iv administered every 8 hrs for 93 days measured after 30 mins by LS/MS/MS analysis; design: route intravenous; conditions: human, in vivo, 0.5 h
Procedure, shortened: (§4)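 Blood was drawn 30 min after the end of the 20-min IV CMS infusion, given every 8 h. Serum was separated by centrifugation, stored at −80°C, and assayed by LC-MS-MS for colistin A plus B (interday CV <4.4%, accuracy within ±1.9%). Values are means of two sampling days; course 1 was sampled once.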

[8] = Ratio of drug level in cerebrospinal fluid to Serum of pediatric patient with gram-negative bacterial infection at 10.4 mg/kg/day, iv administered every 8 hrs for 46 days by LS/MS/MS analysis; design: route intravenous; conditions: human, csf; procedure, shortened: as §2
[9] = Drug level in pediatric patient cerebrospinal fluid with gram-negative bacterial infection before initiation of 4.8 mg/kg/day, iv administered every 8 hrs for 7 days by LS/MS/MS analysis; design: route intravenous; conditions: human, in vivo; procedure, shortened: as §3
[10] = Drug level in pediatric patient cerebrospinal fluid with gram-negative bacterial infection at 10.4 mg/kg/day, iv administered every 8 hrs for 46 days measured after 30 mins by LS/MS/MS analysis; design: route intravenous; conditions: human, in vivo, 0.5 h; procedure, shortened: as §1
[11] = Drug level in pediatric patient cerebrospinal fluid with gram-negative bacterial infection before initiation of 16 mg/kg/day, iv administered every 8 hrs for 93 days by LS/MS/MS analysis; design: route intravenous; conditions: human, in vivo; procedure, shortened: as §3
[12] = tested on: Serum; test: Drug level in pediatric patient serum with gram-negative bacterial infection before initiation of 18 mg/kg/day, iv administered every 8 hrs for 42 days by LS/MS/MS analysis; design: route intravenous; conditions: human, in vivo; procedure, shortened: as §3
[13] = Drug level in pediatric patient cerebrospinal fluid with gram-negative bacterial infection at 4.8 mg/kg/day, iv administered every 8 hrs for 7 days measured after 30 mins by LS/MS/MS analysis; design: route intravenous; conditions: human, in vivo, 0.5 h; procedure, shortened: as §1
[14] = Drug level in pediatric patient cerebrospinal fluid with gram-negative bacterial infection at 18 mg/kg/day, iv administered every 8 hrs for 42 days measured after 30 mins by LS/MS/MS analysis; design: route intravenous; conditions: human, in vivo, 0.5 h; procedure, shortened: as §1
[15] = Drug level in pediatric patient cerebrospinal fluid with gram-negative bacterial infection assessed as Colistin level at 18 mg/kg/day, iv administered every 8 hrs for 42 days measured after 30 mins by LS/MS/MS analysis; design: route intravenous; conditions: human, in vivo, 0.5 h
Procedure, shortened: (§5)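 Children (1 month to 14 years) received CMS in 30 to 50 ml normal saline by 20-min IV infusion every 8 h. CSF was taken from EVD systems alongside blood, after the end of infusion, and stored at −80°C. It was diluted 1:1 with serum, protein-precipitated, and analysed by LC-MS-MS for colistin A plus B against standards in pH 7.4 phosphate-buffered artificial-CSF Ringer with serum. Values are means of two days; course 1 was sampled once.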

[16] = tested on: Serum; test: Drug level in pediatric patient serum with gram-negative bacterial infection before initiation of 10.4 mg/kg/day, iv administered every 8 hrs for 46 days by LS/MS/MS analysis; design: route intravenous; conditions: human, in vivo; procedure, shortened: as §3
[17] = Ratio of drug level in cerebrospinal fluid to Serum of pediatric patient with gram-negative bacterial infection assessed as Colistin level at 16 mg/kg/day, iv administered every 8 hrs for 51 days by LS/MS/MS analysis; design: route intravenous; conditions: human, csf; procedure, shortened: as §2
[18] = Ratio of drug level in cerebrospinal fluid to Serum of pediatric patient with gram-negative bacterial infection assessed as Colistin level at 10.4 mg/kg/day, iv administered every 8 hrs for 46 days by LS/MS/MS analysis; design: route intravenous; conditions: human, csf; procedure, shortened: as §2
[19] = Drug level in pediatric patient cerebrospinal fluid with gram-negative bacterial infection before initiation of 18 mg/kg/day, iv administered every 8 hrs for 42 days by LS/MS/MS analysis; design: route intravenous; conditions: human, in vivo; procedure, shortened: as §3
[20] = tested on: Serum; test: Drug level in pediatric patient serum with gram-negative bacterial infection assessed as Colistin level at 16 mg/kg/day, iv administered every 8 hrs for 51 days measured after 30 mins by LS/MS/MS analysis; design: route intravenous; conditions: human, in vivo, 0.5 h; procedure, shortened: as §4
[21] = Ratio of drug level in cerebrospinal fluid to Serum of pediatric patient with gram-negative bacterial infection before initiation of 10.4 mg/kg/day, iv administered every 8 hrs for 46 days by LS/MS/MS analysis; design: route intravenous; conditions: human, csf; procedure, shortened: as §2
[22] = Drug level in pediatric patient cerebrospinal fluid with gram-negative bacterial infection assessed as Colistin level at 16 mg/kg/day, iv administered every 8 hrs for 93 days measured after 30 mins by LS/MS/MS analysis; design: route intravenous; conditions: human, in vivo, 0.5 h; procedure, shortened: as §5

Drug uptake [1]: 0.09 µg/mL
Ratio [2]: 0.9%
Drug uptake [3]: 0.75 µg/mL
Ratio [4]: 19.3%
Drug uptake [5]: 0.28 µg/mL
Ratio [6]: 34.8%
Drug uptake [7]: 1.33 µg/mL
Ratio [8]: 0.2%
Drug uptake [9]: 0.06 µg/mL
Drug uptake [10]: 0.02 µg/mL
Drug uptake [11]: 0.38 µg/mL
Drug uptake [12]: 6.11 µg/mL
Drug uptake [13]: 0.06 µg/mL
Drug uptake [14]: 0.03 µg/mL
Drug uptake [15]: 0.07 µg/mL
Drug uptake [16]: 0.84 µg/mL
Ratio [17]: 7.2%
Ratio [18]: 3.4%
Drug uptake [19]: 0.04 µg/mL
Drug uptake [20]: 1.6 µg/mL
Ratio [21]: 3.1%
Drug uptake [22]: 0.46 µg/mL
Sequence: COLISTIN
